What all share (assay type): functional
Holding throughout (settings): time 7-14 day

The test system of experiment [1] is Mycobacterium tuberculosis. Description: Antimycobacterial activity against N-cycloheptyl-4,6-dimethyl-1H-indole-2-carboxamide-resistant Mycobacterium tuberculosis IAR2 harboring MmpL3 S288T mutant assessed as bacterial growth inhibition incubated for 7 to 14 days by MABA assay.
The subject of experiment [2] is Mycobacterium tuberculosis. Description: Antimycobacterial activity against multidrug resistant Mycobacterium tuberculosis V2475 assessed as bacterial growth inhibition incubated for 7 to 14 days by MABA assay. In short, it runs like this:
(§1)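 Clinical M. tuberculosis isolates were tested in a microplate Alamar Blue assay (MABA), with isoniazid, rifampin, levofloxacin, ofloxacin and kanamycin as positive controls. The MIC is the lowest concentration giving at least a 90% reduction of the bacterial growth signal, averaged over three individual measurements.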

Experiment [3] deals with Mycobacterium tuberculosis. Description: Antimycobacterial activity against multidrug resistant Mycobacterium tuberculosis KZN494 assessed as bacterial growth inhibition incubated for 7 to 14 days by MABA assay. The gist of the method: as §1
On the technique in general: Alamar Blue is a resazurin reagent that responds to reducing activity.

Experiment [4] has as its system Mycobacterium tuberculosis. In words: Antimycobacterial activity against extensively drug resistant Mycobacterium tuberculosis R506 assessed as bacterial growth inhibition incubated for 7 to 14 days by MABA assay. In short, it runs like this:
as §1

Experiment [5] deals with Mycobacterium tuberculosis. In words: Antimycobacterial activity against extensively drug resistant Mycobacterium tuberculosis TF274 assessed as bacterial growth inhibition incubated for 7 to 14 days by MABA assay. The gist of the method: as §1

Converted amounts (≈) assume the structure as drawn.

As a reminder, the MIC90 is an inhibitory concentration at the 90% level, which refers to growth in some studies and to a panel of isolates in others. `Cc1cc(C)c2cc(C(=O)NC3CCCCCC3)[nH]c2c1`: the MIC90 in experiment [1] came out at 0.013 mg/L (≈ 0.0457 µM).

For the compound `c1ccc(-c2ccc(-c3ccnc(CN4CCC5(CCCC5)CC4)c3)cc2)cc1`, the MIC90 is 0.063 mg/L (≈ 0.165 µM) in experiment [2]; 0.016 mg/L (≈ 0.0418 µM) in experiment [3]; 0.031 mg/L (≈ 0.081 µM) in experiment [4]; 0.004 mg/L (≈ 0.0105 µM) in experiment [5]; 1 mg/L (≈ 2.61 µM) in experiment [1].

`NNC(=O)c1ccncc1` [ISONIAZID]: the MIC90 in experiment [2] was 16 mg/L (≈ 117 µM); in experiment [3], 16 mg/L (≈ 117 µM); in experiment [4] it was 8 mg/L (≈ 58.3 µM); in experiment [5] it was 8 mg/L (≈ 58.3 µM); in experiment [1] it was 0.04 mg/L (≈ 0.292 µM).

As for `NC[C@H]1O[C@H](O[C@H]2[C@H](O)[C@@H](O[C@H]3O[C@H](CO)[C@@H](O)[C@H](N)[C@H]3O)[C@H](N)C[C@@H]2N)[C@H](O)[C@@H](O)[C@@H]1O` [KANAMYCIN], the MIC90 was 2 mg/L (≈ 4.13 µM) in experiment [2], 2 mg/L (≈ 4.13 µM) in experiment [3], over 128 mg/L in experiment [4] and over 128 mg/L in experiment [5].

Regarding `C[C@H]1COc2c(N3CCN(C)CC3)c(F)cc3c(=O)c(C(=O)O)cn1c23` [LEVOFLOXACIN ANHYDROUS], the MIC90 was 2 mg/L (≈ 5.53 µM) in experiment [4] and 1 mg/L (≈ 2.77 µM) in experiment [5].

For the compound `CC1COc2c(N3CCN(C)CC3)c(F)cc3c(=O)c(C(=O)O)cn1c23` (stereo not given) [OFLOXACIN], the MIC90 in experiment [2] came to 0.5 mg/L (≈ 1.38 µM); in experiment [3], 0.5 mg/L (≈ 1.38 µM); in experiment [4] it was 4 mg/L (≈ 11.1 µM); in experiment [5], 8 mg/L (≈ 22.1 µM).

In the case of `CO[C@H]1/C=C/O[C@@]2(C)Oc3c(C)c(O)c4c(O)c(c(/C=N/N5CCN(C)CC5)c(O)c4c3C2=O)NC(=O)/C(C)=C\C=C\[C@H](C)[C@H](O)[C@@H](C)[C@@H](O)[C@@H](C)[C@H](OC(C)=O)[C@@H]1C` [RIFAMPIN], the MIC90 is 4 mg/L (≈ 4.86 µM) in experiment [2], 128 mg/L (≈ 156 µM) in experiment [3], over 128 mg/L in experiment [4] and over 128 mg/L in experiment [5].

Source of the values: ChEMBL document CHEMBL5321226, “Structure-directed identification of pyridine-2-methylamine derivatives as MmpL3 inhibitors for use as antitubercular agents” (Eur J Med Chem, 2023).
